Results: ChEMBL document CHEMBL3407418, “Fragment-based drug discovery of 2-thiazolidinones as BRD4 inhibitors: 2. Structure-based optimization” (J Med Chem, 2015)

Legend:
[1] = target: Bromodomain-containing protein 4 (Homo sapiens, UniProt O60885); experiment: Inhibition of BRD4(1) (unknown origin) incubated for 4 hrs by (+)-JQ1 fluorescent ligand based fluorescence anisotrophy
HT-29 = experiment: Growth inhibition of human HT-29 cells after 72 hrs by SRB assay; format: functional, cell-based; conditions: HT-29, 72 h
Outline: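 HT-29 cells are grown in McCoy's 5A with 10% FBS at 37 °C, 5% CO2. DMSO stocks (0.01 mol/L) are diluted in normal saline just before use. Cells are treated in triplicate with gradient concentrations for 72 h at 37 °C.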

[2] = Stability in human liver microsomes assessed as clearance at 1 uM pre-incubated for 5 mins followed by NADPH addition and measured after 5 to 30 mins post NADPH addition by LC/MS/MS method; format: ADME; conditions: read-out: CLH
Outline: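 Human liver microsomes (0.5 mg/mL) preincubated with 1 µM compound for 5 min at 37 °C in 0.1 M phosphate pH 7.4 with 1 mmol EDTA and 5 mmol MgCl2. Started with 1 mmol NADPH; sampled at 0, 5, 10 and 30 min. Quenched with equal volume of cold acetonitrile, vortexed, and centrifuged at 10,000 × g.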

CYP3A4 [3] = target: T1, CYP3A4 (Homo sapiens, UniProt P08684); experiment: Inhibition of CYP3A4 in human liver microsomes at 10 uM using midazolam substrate preincubated for 5 mins before NADPH addition and measured after 20 mins post NADPH addition; format: ADME; conditions: probe midazolam
T1 sequence (P08684 whole entry): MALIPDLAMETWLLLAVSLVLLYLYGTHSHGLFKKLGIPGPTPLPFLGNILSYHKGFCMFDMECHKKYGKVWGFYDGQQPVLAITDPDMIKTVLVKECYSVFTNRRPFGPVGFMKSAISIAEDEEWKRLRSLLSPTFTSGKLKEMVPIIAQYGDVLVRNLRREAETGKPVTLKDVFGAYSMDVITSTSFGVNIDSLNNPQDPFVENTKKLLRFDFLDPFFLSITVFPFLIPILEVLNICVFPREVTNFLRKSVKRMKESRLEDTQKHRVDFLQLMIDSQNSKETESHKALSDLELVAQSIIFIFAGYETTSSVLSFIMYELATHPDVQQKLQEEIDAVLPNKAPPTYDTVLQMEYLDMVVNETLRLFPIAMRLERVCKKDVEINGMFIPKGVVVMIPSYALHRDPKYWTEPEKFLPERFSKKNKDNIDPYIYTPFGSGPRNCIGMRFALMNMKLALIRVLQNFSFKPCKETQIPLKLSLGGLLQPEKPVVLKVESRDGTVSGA
Outline: (§1)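 Human liver microsomes 0.2 mg/mL, 1 mmol NADPH, 100 mmol phosphate pH 7.4, probe cocktail (10 μM midazolam, 100 μM testosterone, 10 μM dextromethorphan, 20 μM diclofenac, 100 μM phenacetin, 100 μM mephenytoin), test compound 10 μM or PBS; organic solvent <1%. 5 min preincubation at 37 °C, NADPH-generating system start, 20 min reaction; inhibition from metabolite formation relative to PBS.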

CYP3A4 [4] = target: T1, CYP3A4; experiment: Inhibition of CYP3A4 in human liver microsomes at 10 uM preincubated for 5 mins before NADPH addition and measured after 20 mins post NADPH addition; format: ADME
CYP2D6 = CYP2D6 (Homo sapiens, UniProt P10635); experiment: Inhibition of CYP2D6 in human liver microsomes at 10 uM using dextromethorphan substrate preincubated for 5 mins before NADPH addition and measured after 20 mins post NADPH addition; format: ADME; conditions: liver microsomes, probe dextromethorphan; outline: as §1
CYP2D6, sequence (P10635 whole entry): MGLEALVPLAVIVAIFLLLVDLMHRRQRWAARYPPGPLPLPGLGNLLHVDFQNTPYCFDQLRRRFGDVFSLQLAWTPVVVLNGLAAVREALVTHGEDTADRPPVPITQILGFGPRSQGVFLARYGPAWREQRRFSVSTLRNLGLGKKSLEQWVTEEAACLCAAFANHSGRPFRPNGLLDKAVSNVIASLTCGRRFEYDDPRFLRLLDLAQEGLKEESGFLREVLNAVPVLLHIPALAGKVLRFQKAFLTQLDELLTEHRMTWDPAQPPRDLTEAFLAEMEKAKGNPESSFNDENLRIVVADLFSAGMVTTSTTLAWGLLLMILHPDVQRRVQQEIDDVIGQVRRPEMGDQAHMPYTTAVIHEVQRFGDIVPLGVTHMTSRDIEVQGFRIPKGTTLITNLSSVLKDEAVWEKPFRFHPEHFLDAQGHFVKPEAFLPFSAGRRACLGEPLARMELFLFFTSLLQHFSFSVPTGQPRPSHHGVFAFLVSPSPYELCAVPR

Cytochrome P450 2C9 [5] = target: T2, Cytochrome P450 2C9 (Homo sapiens, UniProt P11712); experiment: Inhibition of CYP2C9 in human liver microsomes at 10 uM using diclofenac substrate preincubated for 5 mins before NADPH addition and measured after 20 mins post NADPH addition; format: ADME; conditions: microsomes, 20 min, 10 µM; outline: as §1
T2 sequence (P11712 whole entry): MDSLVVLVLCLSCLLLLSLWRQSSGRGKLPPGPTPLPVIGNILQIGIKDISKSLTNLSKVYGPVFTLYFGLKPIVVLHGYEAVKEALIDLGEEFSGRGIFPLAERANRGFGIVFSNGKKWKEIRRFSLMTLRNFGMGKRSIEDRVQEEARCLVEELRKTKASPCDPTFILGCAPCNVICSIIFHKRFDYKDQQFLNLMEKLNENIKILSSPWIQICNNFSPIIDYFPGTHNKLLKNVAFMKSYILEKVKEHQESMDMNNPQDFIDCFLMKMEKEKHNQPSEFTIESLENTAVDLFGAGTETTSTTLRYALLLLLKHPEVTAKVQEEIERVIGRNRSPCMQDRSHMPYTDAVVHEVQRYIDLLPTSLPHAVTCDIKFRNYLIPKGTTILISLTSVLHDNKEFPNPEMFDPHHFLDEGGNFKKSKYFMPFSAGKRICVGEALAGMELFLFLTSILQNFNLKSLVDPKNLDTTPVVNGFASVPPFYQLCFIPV

CYP1A2 = target: T3, CYP1A2 (Homo sapiens, UniProt P05177); experiment: Inhibition of CYP1A2 in human liver microsomes at 10 uM using phenacetin substrate preincubated for 5 mins before NADPH addition and measured after 20 mins post NADPH addition; format: ADME; conditions: probe phenacetin; outline: as §1
T3 sequence (P05177 whole entry): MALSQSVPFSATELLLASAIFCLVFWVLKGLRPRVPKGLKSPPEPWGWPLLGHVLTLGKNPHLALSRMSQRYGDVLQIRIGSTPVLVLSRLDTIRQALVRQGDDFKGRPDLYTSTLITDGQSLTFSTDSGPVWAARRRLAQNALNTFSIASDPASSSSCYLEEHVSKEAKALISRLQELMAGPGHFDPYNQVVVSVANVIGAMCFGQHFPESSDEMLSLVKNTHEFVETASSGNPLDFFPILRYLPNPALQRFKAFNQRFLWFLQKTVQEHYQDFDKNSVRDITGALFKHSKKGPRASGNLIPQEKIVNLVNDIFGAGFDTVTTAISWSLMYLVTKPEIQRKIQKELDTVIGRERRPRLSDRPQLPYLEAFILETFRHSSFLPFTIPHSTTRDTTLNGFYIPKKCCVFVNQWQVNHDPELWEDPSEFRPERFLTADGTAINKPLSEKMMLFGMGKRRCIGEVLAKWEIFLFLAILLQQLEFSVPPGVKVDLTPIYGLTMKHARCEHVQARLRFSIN

CYP2C19 = CYP2C19 (Homo sapiens, UniProt P33261); experiment: Inhibition of CYP2C19 in human liver microsomes at 10 uM using mephenytoin substrate preincubated for 5 mins before NADPH addition and measured after 20 mins post NADPH addition; format: ADME; conditions: probe mephenytoin; outline: as §1
CYP2C19, sequence (P33261 whole entry): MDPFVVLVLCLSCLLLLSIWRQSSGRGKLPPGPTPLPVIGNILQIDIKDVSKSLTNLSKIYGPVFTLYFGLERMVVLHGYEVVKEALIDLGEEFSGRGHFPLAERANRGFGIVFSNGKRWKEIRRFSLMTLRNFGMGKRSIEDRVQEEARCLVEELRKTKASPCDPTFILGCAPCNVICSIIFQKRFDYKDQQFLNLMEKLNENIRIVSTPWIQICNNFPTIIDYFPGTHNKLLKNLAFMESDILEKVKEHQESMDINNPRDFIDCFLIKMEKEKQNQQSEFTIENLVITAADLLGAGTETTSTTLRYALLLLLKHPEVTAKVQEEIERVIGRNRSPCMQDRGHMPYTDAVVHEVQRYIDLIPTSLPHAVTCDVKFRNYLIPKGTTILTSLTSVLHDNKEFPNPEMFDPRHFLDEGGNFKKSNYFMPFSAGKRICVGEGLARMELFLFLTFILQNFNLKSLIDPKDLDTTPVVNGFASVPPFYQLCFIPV

Cytochrome P450 3A4 = Cytochrome P450 3A4 (Homo sapiens, UniProt P08684); experiment: Time dependent inhibition of CYP3A4 in human liver microsomes at 10 uM using midazolam substrate preincubated for 5 mins before NADPH addition and measured after 20 mins post NADPH addition; format: ADME
Cytochrome P450 3A4, sequence (P08684 whole entry): as the sequence (P08684 whole entry) above

Cytochrome P450 2D6 = Cytochrome P450 2D6 (Homo sapiens, UniProt P10635); experiment: Time dependent inhibition of CYP2D6 in human liver microsomes at 10 uM using dextromethorphan substrate preincubated for 5 mins before NADPH addition and measured after 20 mins post NADPH addition; format: ADME
Cytochrome P450 2D6, sequence (P10635 whole entry): as the sequence (P10635 whole entry) above

Cytochrome P450 2C9 [6] = target: T2, Cytochrome P450 2C9; experiment: Time dependent inhibition of CYP2C9 in human liver microsomes at 10 uM using diclofenac substrate preincubated for 5 mins before NADPH addition and measured after 20 mins post NADPH addition; format: ADME
Cytochrome P450 1A2 = target: T4, Cytochrome P450 1A2 (Homo sapiens, UniProt P05177); experiment: Time dependent inhibition of CYP1A2 in human liver microsomes at 10 uM using phenacetin substrate preincubated for 5 mins before NADPH addition and measured after 20 mins post NADPH addition; format: ADME
T4 sequence (P05177 whole entry): T3 sequence (P05177 whole entry)

Cytochrome P450 2C19 = Cytochrome P450 2C19 (Homo sapiens, UniProt P33261); experiment: Time dependent inhibition of CYP2C19 in human liver microsomes at 10 uM using mephenytoin substrate preincubated for 5 mins before NADPH addition and measured after 20 mins post NADPH addition; format: ADME
Cytochrome P450 2C19, sequence (P33261 whole entry): as the sequence (P33261 whole entry) above

[7] = Growth inhibition of human MM1S cells after 72 hrs by CellTiter-Glo luminescent cell viability assay; conditions: MM1.S
MV4-11 = experiment: Growth inhibition of human MV4-11 cells after 72 hrs by CellTiter-Glo luminescent cell viability assay; conditions: MV4-11, 72 h

IC50 [1]: 250 nM | IC50 (HT-29): 850 nM | microsomal CLint at 1 µM [2]: 174 µL/min/mg | inhibition at 20 min, 10 µM (CYP3A4 [3]): 41% | inhibition at 20 min, 10 µM (CYP3A4 [4]): 47% | inhibition at 20 min, 10 µM (CYP2D6): 36% | inhibition (INH) (Cytochrome P450 2C9 [5]): Not Active | inhibition at 20 min, 10 µM (CYP1A2): 37% | inhibition at 20 min, 10 µM (CYP2C19): 17% | TDI (Cytochrome P450 3A4): Not Active | TDI (Cytochrome P450 2D6): Not Active | TDI (Cytochrome P450 2C9 [6]): Not Active | TDI (Cytochrome P450 1A2): Not Active | TDI (Cytochrome P450 2C19): Not Active | IC50 [7]: 505 nM | IC50 (MV4-11): 198 nM
Structure (SMILES): CNc1cc(-c2csc(=O)[nH]2)cc(S(=O)(=O)NC2CCCC2)c1C
